Activity calls are given as the source filed them.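 Rule for the calls: active = compounds blocking BCL-xL binding with IC50 of 10 µM or lower; inactive = the rest.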

In the assay the target is Bcl-2-like protein 1 (Homo sapiens) (UniProt Q07817). As to the kind of experiment: Bcl-xL inhibition by probe candidates, late-stage follow-up, counter-screen for MCL1-BIM inhibitor project, biochemical, fluorescence polarization, probe report (AID 624411). The note with it: GST-BCL-xL / FITC-Bim BH3 fluorescence polarization. A digest of the protocol: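 Probe or stimulus – FITC-labelled Bim BH3 peptide probe at 4 nM · System – purified GST-Bcl-xL fusion protein, human Bcl-xL · Amount – 12.5 nM GST-Bcl-xL · Controls – DMSO and unlabeled Bim-BH3 peptide · Technique – fluorescence polarization, mP · Medium – PBS with 0.001% Brij · Timing – compound incubation 20 min at room temperature · Read-out basis – IC50 from curve fit at 50% inhibition level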
Bcl-2-like protein 1 (Homo sapiens), sequence (Q07817 whole entry, looked up, the tested form may be a part): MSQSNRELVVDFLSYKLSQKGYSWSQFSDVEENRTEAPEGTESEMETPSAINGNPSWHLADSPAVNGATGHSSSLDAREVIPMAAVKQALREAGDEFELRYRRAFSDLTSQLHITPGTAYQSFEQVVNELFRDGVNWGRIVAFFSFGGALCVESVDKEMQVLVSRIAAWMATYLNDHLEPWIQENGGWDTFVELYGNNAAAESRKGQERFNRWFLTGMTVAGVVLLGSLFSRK
In general terms: Counterscreens check selectivity or assay interference.

For the compound `CCN1CCN(C(c2ccc(C(F)(F)F)cc2)c2ccc3cccnc3c2O)CC1` (stereo unspecified), the IC50 (in general, the concentration needed to halve the response being measured) was > 40 µM (inactive).

For the origin of these results see PubChem BioAssay AID624411 (The Scripps Research Institute Molecular Screening Center, 2012).
